Hits are enriched below; roughly 2.7% of the tested compounds scored in any of these assays.
OX1R antag-1: human HCRTR1 antagonism. AID 434989. actives 0.43% (n = 330,000). O43613. CHO/OX1R cells, Fluo-8 calcium fluorescence, orexin A. inhibition, % at 5 µM;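 active = inhibition above its plate's threshold, mean inhibition of all tested compounds on the plate plus 3 SD, cut at about 37% in these data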
V1aR counter: V1a receptor agonism, counter-screen for OXTR agonists. P37288. CHO-V1R cells, Fluo-8 calcium fluorescence, agonist mode; 0% DMSO, 100% 3 nM vasopressin. activation, % at 3 µM. actives 0.25% (n = 320,000);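 active = activation above the mean activation of all tested compounds plus 3 SD, per screening run, cut at about 20% in these data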;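 note: signal is peak over basal fluorescence ratio across a 100 second FLIPR read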
OX1R antag-2: antagonists of human orexin 1 receptor (OX1R); inhibition, % at 6.6 µM; OX1R-expressing cells, FRET antagonist read-out; O43613; actives 1.8% (n = 330,000); AID 485270; in the data active = inhibition mostly above about 38%, no sharp cut-off; inactive = mostly below about 40%
OXTR ag: agonists of human oxytocin receptor; CHO-OTR cells, Fluo-8 calcium fluorescence; normalized: DMSO 0%, oxytocin 100%; actives 0.32% (n = 320,000); AID 2435; activation, % at 3 µM;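 active = activation above the mean of all tested compounds plus 3 SD, cutoff set per screening run, cut at about 20% in these data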;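 note: peak over basal fluorescence ratio from a 100 s FLIPR kinetic read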
Target sequence (P30559 whole entry, looked up): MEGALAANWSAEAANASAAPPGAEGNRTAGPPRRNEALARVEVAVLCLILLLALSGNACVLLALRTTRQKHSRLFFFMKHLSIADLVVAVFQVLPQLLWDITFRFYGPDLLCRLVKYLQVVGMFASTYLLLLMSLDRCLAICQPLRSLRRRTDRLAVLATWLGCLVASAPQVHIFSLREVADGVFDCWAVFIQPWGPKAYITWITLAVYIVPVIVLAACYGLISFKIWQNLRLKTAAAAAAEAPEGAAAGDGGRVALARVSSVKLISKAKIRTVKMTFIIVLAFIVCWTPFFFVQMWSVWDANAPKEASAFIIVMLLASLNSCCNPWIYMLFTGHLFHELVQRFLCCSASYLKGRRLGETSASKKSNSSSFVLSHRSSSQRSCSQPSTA
CHO parental Ca: counter-screen for OX1R antagonists: effect in parental CHO cells | parental CHO-K1, ATP-induced calcium, Fluo-8 fluorescence | inhibition, % at 5.6 µM | AID 463079 | actives 0.63% (n = 330,000);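 active = inhibition above that plate's mean sample inhibition plus 3 SD, cut at about 26% in these data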
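test system = CHO parental line | reagent = ATP stimulus | measured by = intracellular calcium via Fluo-8 no-wash fluorescent dye | control set = ATP and no-ATP DMSO wells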
OXTR potentiate: human OXTR potentiation. P30559. CHO-OTR cells, Fluo-8 calcium fluorescence, potentiator mode; 0% = oxytocin EC15, 100% = EC100. activation, % at 3 µM. actives 0.061% (n = 320,000);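 active = activation above that plate's cutoff, the mean activation of tested compounds plus 3 SD, cut at about 6.6% in these data, passing the limit was not always enough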
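Replication – single well per compound, singlicate · Assay system – CHO cell line stably expressing human OTR · Timing – 6 min pre-incubation, 100 s read · Measure – normalized max/min fluorescence ratio, % activation · Doses – 3.0 µM, one dose · Detection – Fluo-8 calcium dye fluorescence · Probe or stimulus – oxytocin near EC15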
Of the large screens only hits and unclear results are named; the others gave an inactive call.

[O-][N+]1=c2ccc(Nc3ccccc3)cc2=NC12CCCCC2	OX1R antag-2 47
Oc1ccc(CCNc2ncnc3ccc(Cl)cc23)cc1	OX1R antag-1 43, OX1R antag-2 86, CHO parental Ca 72
CCOc1ccc(C(=O)C[n+]2cccc3cc(C)ccc32)cc1	OX1R antag-2 47.2
CCn1c(SCC(=O)N(C)CC(=O)Nc2ccc(OC)cc2)nnc1-c1ccco1	none
O=C(NCc1ccc(F)cc1)C1CCN(S(=O)(=O)c2ccc(Br)s2)CC1	none
Cn1c(=O)c2c(nc(NCc3ccccc3)n2C)n(C)c1=O	none
N#C/C(=C\c1c[nH]c2ccc(Br)cc12)c1ccccn1	OX1R antag-1 60.5, OX1R antag-2 82.5
CC(=O)Nc1ccc(S(=O)(=O)N2CCc3cc4c(cc3C2)OCCCO4)cc1	none
Cc1cc(C)c(C(=O)CSc2nc3ccccc3c(=O)[nH]2)cc1C	none
CCC(=O)NC(c1cc(Cl)c2ccccc2c1O)C1CC1 (centres undefined)	OX1R antag-2 63
O=C(CCN1C(=O)c2ccc([N+](=O)[O-])cc2C1=O)Nc1nccs1	OX1R antag-2 72.4
Cc1ccc(CN(C)C(=O)COC(=O)CSc2ccc(C(N)=O)cc2[N+](=O)[O-])cc1	OX1R antag-2 58
Cc1ccc(-c2csc(=Nc3cccnc3)n2CCCN2CCCC2=O)cc1C	OX1R antag-2 64
CNC(=O)C(=O)NCC1OCCN1S(=O)(=O)c1ccc([N+](=O)[O-])cc1 (centres undefined)	OX1R antag-2 71.5
Cc1ccc(S(=O)(=O)N(C)C[C@@H]2Oc3ccc(NC(=O)Cn4cnnn4)cc3C(=O)N([C@@H](C)CO)C[C@H]2C)cc1	none
O=C(Nc1ccc2c(c1)CCCN2C(=O)c1cccs1)c1c(F)cccc1Cl	none
CCOc1ccc(NS(=O)(=O)c2ccc(C(=O)NCc3ccccn3)cc2)cc1	V1aR counter 26.9, OXTR ag 30.9
O=[N+]([O-])c1cnn2cc(Br)cnc12	OX1R antag-2 74
COc1cc(S(=O)(=O)N2CCn3cccc3C2C)ccc1NC(C)=O (centres undefined)	none
CCCCN(C(=O)CCCc1nc2ccccc2c(=O)[nH]1)c1c(N)n(CC(C)C)c(=O)[nH]c1=O	none
Cc1ccc(Cl)cc1N1CCN(C(=O)Cn2ncn3cccc3c2=O)CC1	none
Cc1noc(C)c1COC(=O)c1cccc(S(=O)(=O)N2CCCCCC2)c1	CHO parental Ca 49.3
CNC(=S)N(Cc1cc2cc(OC)c(OC)cc2[nH]c1=O)C1CCCC1	none
Nc1ccc2oc(-c3cc(Br)ccc3Cl)nc2c1	OX1R antag-2 47
COc1ccc(Cl)cc1NC(=O)c1cc(-c2ccccc2O)n[nH]1	none
Cc1c(C(=O)OCC(=O)N(C)c2ccccc2)oc2ccccc12	none
Cc1ccc2nc(CSc3nc(C)cc(C)c3C#N)[nH]c2c1	OX1R antag-2 41
CCn1c(=O)c(C(=O)NNC(=O)c2ccccc2F)c(O)c2ccccc21	V1aR counter 51.9, OXTR ag 28.0
COc1ccc(N=CC2=C(Nc3ccc(OC)cc3)c3c(C)nn(-c4ccccn4)c3CC2)cc1	V1aR counter 21, CHO parental Ca 31
CC(=O)Nc1ccc(NC2=CC(=O)c3ccccc3C2=O)cc1	none
Cc1csc(=O)n1CC(=O)OCC(=O)NNC(=O)c1ccc([N+](=O)[O-])cc1	OX1R antag-2 75.5
Cc1ccc(-c2nc3cccnc3o2)cc1NC(=O)COc1ccc(C(C)(C)C)cc1	CHO parental Ca 40.0
O=C(COC(=O)Cc1c[nH]c2ccccc12)Nc1cc(S(=O)(=O)N2CCOCC2)ccc1Cl	none
O=C(/C=C/c1cccs1)c1ccc(N2CCOCC2)cc1	OX1R antag-2 65.0
O=C(NC1CCN(Cc2ccccc2)CC1)c1cn(-c2ccccc2)nc1-c1cccnc1	none
Nc1cccc(N2C(=O)c3cccc4c(N)ccc(c34)C2=O)c1	V1aR counter 47, OXTR ag 28
